Measured values reported in ChEMBL document CHEMBL2321739, “Discovery of a novel small molecule inhibitor targeting the frataxin/ubiquitin interaction via structure-based virtual screening and bioassays” (J Med Chem, 2013).
Positions count from the first letter of the chain named. The source made the active and inactive calls. The rule behind the calls is not given here. Peptide text beside a SMILES is read from it. * marks the point of attachment. Cbz = O=C(OCc1ccccc1)*

Experiments:
[1] = (§1) Inhibition of human His-tagged Frataxin/GST-tagged mono ubiquitin interaction expressed in human Calu6 cells after 3 days by GST pull down-based Western blot analysis; assay type: cell-based; details: calu-6
In short: (§2)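 Calu-6 cells transfected with His-frataxin or His-K147R. From 24 h post-transfection, cells received 10 µM MG132 for 18 h, or compound for 3 days with MG132 added for the last 18 h. Lysate (500 µg) pulled down with 5 µg GST-monoUb or GST on GSH-sepharose, 4 h at 4 °C, pH 7.5 buffer. Eluates blotted with anti-His and quantified by densitometry as % of control. IC50 obtained by four-parameter logistic fit; at least three independent experiments.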

Calu-6 [2] = experiment: as §1; assay type: cell-based; in short: as §2
Calu-6 [3] = experiment: Inhibition of human His-tagged Frataxin/Ubiquitin interaction expressed in human Calu6 cells assessed as increase in mature frataxin (81-210) level at 50 uM after 3 days by Western blotting analysis; assay type: cell-based
In short: (§3)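 Calu-6 cells (DMEM with glutamax, 10% FBS) transiently transfected with His-frataxin. From 24 h post-transfection, treated with 10 µM proteasome inhibitor for 18 h or 50 µM compound for 3 days. Extracts (50 µg) resolved on 15% SDS gels and immunoblotted with anti-frataxin using ECL detection. Band levels quantified by PhosphorImager and normalized to tubulin. Three independent experiments.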

[4] = target: T1, Frataxin, mitochondrial (Homo sapiens) (UniProt Q16595); experiment: Binding affinity to recombinant His-tagged frataxin (unknown origin) at 1 uM at 25 degC by UF-LC/MS analysis relative to control
T1 sequence (whole entry): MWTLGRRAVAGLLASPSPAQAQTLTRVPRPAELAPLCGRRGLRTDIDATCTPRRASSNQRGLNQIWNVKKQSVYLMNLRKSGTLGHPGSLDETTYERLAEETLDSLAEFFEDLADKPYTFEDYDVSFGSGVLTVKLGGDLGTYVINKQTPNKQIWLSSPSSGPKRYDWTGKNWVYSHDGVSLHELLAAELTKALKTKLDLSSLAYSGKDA
In short: (§4)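 His-frataxin recombinant protein (E. coli-expressed, Ni-NTA purified), 1 µM, incubated with ligand at 1 µM in 100 mM Tris-HCl pH 7.5, 50 mM KCl, 5 mM MgCl2, DMSO ≤2%, for 60 min at 25 or 37 °C. Unbound ligand removed by ultrafiltration and washing. Bound ligand dissociated in methanol and quantified by LC/MS (ESI positive). Ratio of peak area with active vs heat-denatured (90 °C, 1 h) protein. Duplicate assays, each analyzed twice.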

[5] = target: T1, Frataxin, mitochondrial (Homo sapiens); experiment: Binding affinity to recombinant His-tagged frataxin (unknown origin) at 1 uM at 37 degC by UF-LC/MS analysis relative to control; in short: as §4
Calu-6 [6] = experiment: Cytotoxicity against human Calu6 cells assessed as cell viability up to 100 uM; assay type: cell-based
Calu-6 [7] = experiment: Inhibition of His-tagged Frataxin (unknown origin)/Ubiquitin interaction expressed in human Calu6 cells assessed as increase in frataxin (1-210) precursor level at 10 uM after 18 hrs by Western blotting analysis; assay type: cell-based; in short: as §3
[8] = system: T2, Frataxin, mitochondrial (Homo sapiens), Q16595 [K147R]; experiment: Inhibition of recombinant GST-tagged mono ubiquitin/His-tagged Frataxin K147R mutant (unknown origin) interaction expressed in human Calu6 cells assessed as presence of frataxin signal at 10 uM after 18 hrs by GST pull down-based Western blotting analysis; assay type: cell-based; details: Calu-6; in short: as §2
T2 sequence (whole entry): T1 sequence (whole entry) with K147R

Calu-6 [9] = experiment: Inhibition of recombinant His-tagged Frataxin (unknown origin)/GST-tagged mono ubiquitin interaction expressed in human Calu6 cells assessed as presence of frataxin signal at 10 uM after 18 hrs by GST pull down-based Western blotting analysis; assay type: cell-based; in short: as §2
Calu-6 [10] = experiment: Inhibition of His6-tagged Frataxin (unknown origin)/HA-tagged Ubiquitin interaction expressed in human Calu6 cells assessed as accumulation of frataxin at 10 uM after 18 hrs by immunoprecipitation assay; assay type: cell-based
In short: (§5)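 Calu-6 cells cotransfected with His-frataxin and HA-Ub, then treated with 10 µM MG132 for 18 h starting 24 h after transfection. Frataxin immunoprecipitated from 1.5 mg extract using anti-frataxin on protein A/G beads (4 °C, 12 h). Precipitates run on 12% SDS-PAGE and blotted with anti-Ub. Three independent experiments.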

Calu-6 [11] = experiment: Inhibition of His-tagged Frataxin (unknown origin)/HA-tagged Ubiquitin interaction expressed in human Calu6 cells assessed as accumulation of monoUB-tagged frataxin (1-210) precursor at 10 uM after 18 hrs by immunoprecipitation assay; assay type: cell-based; in short: as §5

| Structure (SMILES) | IC50 [1] [µM] | inhibition (Calu-6 [2]) | other results |
| --- | --- | --- | --- |
| COc1cc(OC)c(C(c2cc3c(cc2O)OCO3)N2CCOCC2)c(OC)c1 (stereo not drawn) | 53 | Dose-dependent effect |  |
| COc1ccc(C(c2cc3c(cc2O)OCO3)N2CCOCC2)cc1 (stereo not drawn) | 65 | Dose-dependent effect |  |
| Oc1cc2c(cc1C(c1ccc(Cl)cc1)N1CCOCC1)OCO2 (stereo not drawn) | 68 | Dose-dependent effect |  |
| COc1cccc(C(c2cc3c(cc2O)OCO3)N2CCOCC2)c1OC (single isomer, unassigned; (+)) [listing 1 of 2 here] |  | Dose-dependent effect | inhibition (Calu-6 [3]): Active; fold change (FC) [4]: 3.7; fold change (FC) [5]: 3.32 |
| COc1cccc(C(c2cc3c(cc2O)OCO3)N2CCOCC2)c1OC (single isomer, unassigned; (+)) [listing 2 of 2 here] | 45 |  | Activity (Calu-6 [6]): Non-toxic |
| CC(C)C[C@H](NC(=O)[C@H](Cc1ccccc1)NC(=O)c1cnccn1)B(O)O |  |  | inhibition (Calu-6 [7]): Active |
| COc1cccc(C(c2cc3c(cc2O)OCO3)N2CCOCC2)c1O (stereo not drawn) | 29 | Dose-dependent effect |  |
| COc1cccc(C(c2cc3c(cc2O)OCO3)N2CCOCC2)c1OC (single isomer, unassigned; (-)) |  |  | inhibition (Calu-6 [3]): inactive |
| Oc1cc2c(cc1C(c1ccc3c(c1)OCO3)N1CCOCC1)OCO2 (stereo not drawn) | 70 | Dose-dependent effect |  |
| Oc1cc2c(cc1C(c1ccc(F)cc1)N1CCOCC1)OCO2 (stereo not drawn) | 67 | Dose-dependent effect |  |
| CN(C)c1ccc(C(c2cc3c(cc2O)OCO3)N2CCOCC2)cc1 (stereo not drawn) | 81 | Dose-dependent effect |  |
| Oc1ccccc1C(c1cc2c(cc1O)OCO2)N1CCOCC1 (stereo not drawn) | 80 | Dose-dependent effect |  |
| COc1cccc(C(c2cc3c(cc2O)OCO3)N2CCOCC2)c1OC (racemic) |  |  | inhibition (Calu-6 [3]): Active |
| COc1ccc(C(c2cc3c(cc2O)OCO3)N2CCCCC2)cc1 (stereo not drawn) | 82 | Dose-dependent effect |  |
| COc1ccc(C(c2cc3c(cc2O)OCO3)N2CCOCC2)cc1OC (stereo not drawn) | 20 | Dose-dependent effect |  |
| COc1ccc(C(c2cc3c(cc2O)OCO3)N2CCOCC2)c(OC)c1 (stereo not drawn) | 44 | Dose-dependent effect |  |
| COc1ccc(C(c2cc3c(cc2O)OCO3)N2CCCC2)cc1 (stereo not drawn) | 97 | Dose-dependent effect |  |
| CC(C)C[C@@H](C=O)NC(=O)[C@H](CC(C)C)NC(=O)[C@H](CC(C)C)NC(=O)OCc1ccccc1 (Cbz-Leu-Leu-Leu-aldehyde) |  |  | inhibition [8]: inactive; inhibition (Calu-6 [7]): Active; inhibition (Calu-6 [9]): Active; inhibition (Calu-6 [10]): Active; inhibition (Calu-6 [11]): Active |
